Key:
[1] = test system: HeLa cells; assay: STS-induced apoptosis; type: cell-based; settings: 100 nM STS 20 h without the peptides
Procedure, shortened: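 HeLa cells in DMEM + 10% FBS, grown to 70%–80% confluence. Apoptosis induced with 100 nM staurosporine for 20 h; untreated cells as control. Early apoptosis scored by Annexin V–FITC staining, late apoptosis by TUNEL, as percentage of cells. Means + S.D. from three independent experiments.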

[2] = test system: selenite-induced cataracts in rats; assay: Selenite cataract in rat pups; type: in vivo, Sprague–Dawley rat; settings: selenite alone compared with untreated controls

SMILES: CN[C@@H]1C[C@H]2O[C@@](C)([C@@H]1OC)n1c3ccccc3c3c4c(c5c6ccccc6n2c5c31)C(=O)NC4 [STS, staurosporine]
- early-stage apoptosis (% of the cells), inducer alone ([1]; Annexin V–FITC): 14%
- late stage apoptosis (% of the cells), inducer alone ([1]; TUNEL): 5%

SMILES: O=[Se]([O-])[O-].[Na+].[Na+] [sodium selenite]
- total soluble lens proteins, selenite alone ([2]; Fig 9B): reduction
- lens GSH content, selenite alone ([2]; Fig 9C): reduction
